One experiment relates to HT-29. Kind of experiment: Cytotoxicity against human HT-29 cells at <=200 uM after 24 hrs by MTT assay. Type of experiment: functional, cell-based. The procedure, abridged: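 HT29 colon cancer cells seeded at 1 × 10⁵ cells/well in RPMI 1640, adhered overnight at 37 °C, then exposed to various compound concentrations (up to 200 μM) for 24 h at 37 °C. MTT ([…] in RPMI 1640) added for 1 h at 37 °C; cells lysed, crystals dissolved in isopropanol, absorbance read at 570 nm.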

For another experiment, the target named is T1, Caspase-3 (Homo sapiens) (UniProt P42574).
T1 sequence (whole entry): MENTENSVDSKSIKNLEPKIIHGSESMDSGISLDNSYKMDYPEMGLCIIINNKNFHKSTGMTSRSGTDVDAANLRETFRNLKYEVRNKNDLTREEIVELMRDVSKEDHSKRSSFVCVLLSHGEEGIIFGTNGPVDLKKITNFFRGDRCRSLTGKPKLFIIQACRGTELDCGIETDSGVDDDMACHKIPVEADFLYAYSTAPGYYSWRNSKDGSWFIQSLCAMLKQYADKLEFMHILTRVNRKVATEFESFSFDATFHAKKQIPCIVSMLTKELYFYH
Kind of experiment: Inhibition of caspase 3.

Activity calls are given as the source filed them. No cut-off for these calls is given here.

As to `CC(C)[C@H](NC(=O)c1ccc2ccccc2c1)C(=O)N[C@@H](C)C(=O)N[C@H](CNC1CCCCC1)CC(=O)O`, the Activity result in the experiment on HT-29 is “Not toxic”.

For `CC(C)[C@H](NC(=O)c1ccc2ccccc2c1)C(=O)N[C@@H](C)C(=O)N[C@H](CCCc1ccccc1)CC(=O)O`, the Activity entry in the experiment on HT-29 was “Not toxic”.

Consider `COc1ccccc1CNC[C@H](CC(=O)O)NC(=O)[C@H](C)NC(=O)[C@@H](NC(=O)c1ccc2ccccc2c1)C(C)C`, for which, in the experiment with HT-29, the Activity result was “Not toxic”.

Regarding `CC(C)[C@H](NC(=O)c1ccc2ccccc2c1)C(=O)N[C@@H](C)C(=O)N[C@H](CNCc1ccccc1)CC(=O)O`, the Activity result in the experiment with HT-29 was “Not toxic”.

In the case of `CC(C)[C@H](NC(=O)c1ccc2ccccc2c1)C(=O)N[C@@H](C)C(=O)N[C@@H](CC(=O)O)CN(C)Cc1ccccc1`, the Activity result in the experiment with HT-29 is “Not toxic”.

`CC(C)[C@H](NC(=O)c1ccc2ccccc2c1)C(=O)N[C@@H](C)C(=O)N[C@H](CNCc1ccc2c(c1)OCO2)CC(=O)O`: the Activity result in the experiment on HT-29 is “Not toxic”.

As for `CC(C)[C@H](NC(=O)c1ccc2ccccc2c1)C(=O)N[C@@H](C)C(=O)N[C@H](CNCc1ccc(O)cc1)CC(=O)O`, in the experiment with HT-29, the Activity result was “Not toxic”.

As for `CC(C)[C@H](NC(=O)c1ccc2ccccc2c1)C(=O)N[C@@H](C)C(=O)N[C@H](CNCc1ccccc1O)CC(=O)O`, the result at Caspase-3 (Homo sapiens) was inactive. For the same compound, the Activity entry in the experiment with HT-29 was “Not toxic”.

With `CC(C)[C@H](NC(=O)c1ccc2ccccc2c1)C(=O)N[C@@H](C)C(=O)N[C@H](CNCc1ccccc1F)CC(=O)O`, the Activity entry in the experiment with HT-29 was “Not toxic”.

`CC(C)[C@H](NC(=O)c1ccc2ccccc2c1)C(=O)N[C@@H](C)C(=O)N[C@H](CNCc1ccc(C(N)=O)cc1)CC(=O)O`: the Activity entry in the experiment with HT-29 was “Not toxic”.

With `CC(C)[C@H](NC(=O)c1ccc2ccccc2c1)C(=O)N[C@@H](C)C(=O)N[C@@H](CC(=O)O)CN(C)C1CCCCC1`, the Activity result in the experiment on HT-29 was “Not toxic”.

The record behind these values is ChEMBL document CHEMBL1157618, “Noncovalent tripeptidyl benzyl- and cyclohexyl-amine inhibitors of the cysteine protease caspase-1” (J Med Chem, 2010).
